# How the values were obtained:
# Assay type in all cases: functional
# RPMI-8226 = assay: Anticancer activity against human RPMI8226 cells after 48 hrs; details: RPMI-8226, 48 h
# In short: (§1)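 NCI 60-line panel protocol with a 48 h incubation. Per line: GI50 = concentration giving 50% decrease in net cell growth; TGI = total growth inhibition; LC50 = net 50% loss of initial cells. When the level was not reached or was exceeded, the value is given as greater or less than the highest or lowest concentration tested.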
# RXF 393 = assay: Anticancer activity against human RXF393 cells after 48 hrs; details: RXF 393, 48 h; in short: as §1
# T47D = assay: Anticancer activity against human T47D cells after 48 hrs; details: for CC50: read-out: LC50 (the source's name)
# In short: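 NCI ~60 human tumour cell line panel with a 48 h incubation. GI50 is the concentration giving a 50% fall in net growth, TGI gives total growth inhibition, and LC50 gives a net 50% loss of initial cells. An effect not reached or exceeded is reported as greater or less than the highest or lowest concentration tested.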
Compound,GI50 (RPMI-8226),LC50 (concentration for net 50% loss of initial cells) (RPMI-8226),TGI (RPMI-8226),GI50 (RXF 393),LC50 (RXF 393),TGI (RXF 393),GI50 (T47D),TGI (T47D),CC50 (T47D)
COc1ccc(C2CC(c3cc(Cl)c(C)cc3O)=NN2c2ccc(S(N)(=O)=O)cc2)cc1OC (stereo unspecified),4.1 µM,> 100 µM,100 µM,2.88 µM,31.4 µM,7.52 µM,3.1 µM,13.3 µM,> 100 µM
Cc1cc(O)c(C2=NN(c3ccc(S(N)(=O)=O)cc3)C(/C=C/c3ccccc3)C2)cc1Cl (stereo unspecified),4.95 µM,0.575 µM,20.6 µM,6.69 µM,52.6 µM,20.2 µM,3.38 µM,14.7 µM,44.5 µM
Cc1cc(O)c(C2=NN(c3ccc(S(N)(=O)=O)cc3)C(c3ccccc3Cl)C2)cc1Cl (stereo unspecified),2.97 µM,> 100 µM,8.35 µM,3.09 µM,> 100 µM,8.22 µM,2.81 µM,10.3 µM,82.3 µM
Cc1cc(O)c(C2=NN(c3ccc(S(N)(=O)=O)cc3)C(c3ccccc3O)C2)cc1Cl (stereo unspecified),2.39 µM,> 100 µM,15 µM,3.65 µM,64.8 µM,13 µM,3.18 µM,14.6 µM,64.9 µM

# Source: ChEMBL document CHEMBL1914430, “Synthesis of some new 1,3,5-trisubstituted pyrazolines bearing benzene sulfonamide as anticancer and anti-inflammatory agents” (Bioorg Med Chem Lett, 2011)
